Source: PubChem BioAssay (Johns Hopkins Ion Channel Center)
KCNK9 block – KCNK9 potassium channel inhibitors, primary screen, HEK293 cells, thallium flux; Potassium channel subfamily K member 9 (Homo sapiens), Q9NPC2; FluxOR thallium flux fluorescence; active compounds read low; B-score at 10 µM; 310,000 compounds, 1.2% hits; AID 488922, 2010;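 active = ratio B-score over 3 SD below the library mean, with starting fluorescence within 5 SD of its mean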;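 also: negative B-score means less thallium flux so channel inhibition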
Kir21 inh – inhibitors of mouse Kir2.1 inward-rectifier potassium channel. HEK293-Kir2.1, FluxOR thallium flux fluorescence; active compounds read low. AID 1672, 2009. Inward rectifier potassium channel 2 (Mus musculus), P35561. B-score at 10 µM. 310,000 compounds, 0.85% hits;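 active = fluorescence ratio B-score at or below minus 3 SD of library scores, with starting-brightness B-score within 2 SD, cut at about -4.2 in these data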;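 also: channel flux triggered by added potassium and thallium sulfate stimulus; B-score of peak minus minimum fluorescence over baseline after thallium stimulus; more negative B-score means stronger Kir2.1 block with less thallium influx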
KCNQ1 inh – inhibitors of human KCNQ1 channel, primary screen, cell-based, thallium flux, high-throughput; Potassium voltage-gated channel subfamily KQT member 1 (Homo sapiens), P51787; CHO-K1 KCNQ1, FluxOR thallium flux fluorescence; active compounds read high; B-score at 10 µM; 310,000 compounds, 1.3% hits; AID 2642, 2010;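 active = compounds whose thallium flux B-score, printed positive for inhibition, exceeds three library SD while starting fluorescence stays within three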;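 also: channel opened by potassium depolarization with thallium stimulus after 20 min compound exposure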
KCNK3 inh – human KCNK3 channel inhibitors, primary screen, CHO cells, FluxOR thallium flux, B-score | FluxOR fluorescence; active compounds read low | B-score at 10 µM | 340,000 compounds, 0.84% hits;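 active = B-score under library mean minus 4 SD, starting fluorescence ratio at most library mean plus 5 SD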;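 also: more negative B-score means stronger inhibition of thallium flux through KCNK3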
Target sequence (O14649 whole entry, looked up): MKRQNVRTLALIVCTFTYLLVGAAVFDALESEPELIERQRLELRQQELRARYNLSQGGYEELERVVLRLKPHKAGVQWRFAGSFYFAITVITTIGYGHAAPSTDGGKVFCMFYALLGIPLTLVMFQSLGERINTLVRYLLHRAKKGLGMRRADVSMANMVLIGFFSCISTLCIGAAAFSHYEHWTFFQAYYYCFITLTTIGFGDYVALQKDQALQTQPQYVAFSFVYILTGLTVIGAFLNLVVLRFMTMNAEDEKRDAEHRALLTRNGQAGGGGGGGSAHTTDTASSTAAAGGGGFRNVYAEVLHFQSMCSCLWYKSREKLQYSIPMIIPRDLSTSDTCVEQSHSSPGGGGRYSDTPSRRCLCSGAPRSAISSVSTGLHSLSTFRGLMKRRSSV
hERG protect – hERG rescue from dofetilide block, primary screen, cell-based, CHO-hERG, FluxOR thallium flux, dofetilide IC70; dofetilide IC70 present; activation (rescue from dofetilide block), less the hit threshold, % at 10 µM; 310,000 compounds, 0.51% hits;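 active = activation above the mean of controls blocked by dofetilide plus 5 SD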;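 also: thallium influx through hERG after potassium depolarization seen as dye fluorescence rise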
KCNQ1 act – potentiators or activators of KCNQ1 channel, primary screen, cell-based, thallium flux, high-throughput; B-score at 10 µM; Potassium voltage-gated channel subfamily KQT member 1 (Homo sapiens), P51787; CHO-K1 KCNQ1, thallium flux FluxOR fluorescence; active compounds read high; 310,000 compounds, 0.35% hits;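 active = fluorescence ratio B-score, a plate-corrected score, at least three library SD, with initial intensity B-score within 5 SD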
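System: CHO-K1 cells stably expressing KCNQ1 / Medium: assay buffer for compound exposure, DMSO matched across wells / Reagent: thallium- and potassium-containing depolarizing buffer / Compound: one concentration, matched DMSO / Incubation: 20 min compound pretreatment at room temperature / Measured by: kinetic FluxOR fluorescence, 10 s baseline plus 110 s post-stimulus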
* hit, by the source's call. Compounds with a hit are over-represented: about 3.7% of the library has one in this group of screens.

For CCc1c(C)sc2nc(C(C)C)nc(SCC(=O)N3CCc4ccccc4C3)c12 the results were KCNK9 block inactive, Kir21 inh 0.01, KCNQ1 inh 9*, hERG protect -7 and KCNQ1 act inactive.
`CCOc1ccc(C2/C(=C(/O)c3ccc4c(c3)CC(C)O4)C(=O)C(=O)N2CCCn2ccnc2)cc1OCC` (stereo unspecified) gave KCNK9 block inactive, Kir21 inh 1.5, KCNQ1 inh inactive, KCNK3 inh inactive, hERG protect -6 and KCNQ1 act inactive.
`CC1CCN(C(=O)CCC(=O)N2CC(C)Oc3ccccc32)CC1` (stereo unspecified) gave KCNK9 block inactive, Kir21 inh 0.29, KCNQ1 inh inactive, KCNK3 inh inactive, hERG protect -9 and KCNQ1 act inactive.
C/C(=N\NC(=O)c1cccc(F)c1)c1ccc(Br)s1 was read as KCNK9 block inactive, Kir21 inh -0.01, KCNQ1 inh inactive, KCNK3 inh inactive, hERG protect -6 and KCNQ1 act 11*.
`CCC(C)C(=O)Nc1nc(C)c(-c2csc(Nc3cc(Cl)ccc3OC)n2)s1` (stereo unspecified) gave KCNK9 block inactive, Kir21 inh -0.33, KCNQ1 inh inactive, KCNK3 inh inactive, hERG protect -12 and KCNQ1 act inactive.
Screening Cc1ccc2c(CN3CCC(C)CC3)cc(=O)oc2c1C returned KCNK9 block inactive, Kir21 inh 0.01, KCNQ1 inh inactive, KCNK3 inh inactive, hERG protect -3 and KCNQ1 act inactive.
CC1Nc2ncnc(N3CCN(c4ccccc4)CC3)c2N(Cc2ccc(Br)cc2)C1=O (stereo unspecified) was read as KCNK9 block -6.7*, Kir21 inh -0.07, KCNQ1 inh inactive, KCNK3 inh inactive, hERG protect -16 and KCNQ1 act inactive.
`Cc1cc(Cl)n2c(nc3ccccc32)c1C#N` gave KCNK9 block inactive, Kir21 inh -1.5, KCNQ1 inh 6*, KCNK3 inh inactive, hERG protect -30 and KCNQ1 act inactive.
CC(NCc1ccc(-c2ccccc2)cc1)C(O)c1ccccc1 (stereo unspecified) was read as KCNK9 block inactive, Kir21 inh -14*, KCNQ1 inh inactive, KCNK3 inh inactive, hERG protect -17 and KCNQ1 act inactive.
`O=C(O)CSc1cc(C(F)(F)F)nc(-c2ccccn2)n1` gave KCNK9 block inactive, Kir21 inh 0.63, KCNQ1 inh inactive, KCNK3 inh inactive, hERG protect 39* and KCNQ1 act inactive.
`O=C(Cc1cccc2ccccc12)Nc1ccccc1` gave KCNK9 block inactive, Kir21 inh -1.1, KCNQ1 inh inactive, KCNK3 inh inactive, hERG protect -7 and KCNQ1 act inactive.
For O=C(Nc1cccc([N+](=O)[O-])c1)Nc1cccc([N+](=O)[O-])c1 the results were KCNK9 block inactive, Kir21 inh -2.5, KCNQ1 inh 8*, KCNK3 inh inactive, hERG protect -22 and KCNQ1 act inactive.
`Cc1ccc(C(=O)NC(=S)N2CCN(c3cc(C)ccc3C)CC2)cc1` gave KCNK9 block inactive, Kir21 inh 0.05, KCNQ1 inh inactive, KCNK3 inh inactive, hERG protect 7.7* and KCNQ1 act inactive.
`Cc1ccc(-c2nn(-c3ccccc3)cc2C2SCC(=O)N2Cc2ccccc2)o1` (stereo unspecified) gave KCNK9 block inactive, Kir21 inh -0.66, KCNQ1 inh 7*, KCNK3 inh inactive, hERG protect -20 and KCNQ1 act inactive.
`Oc1ccc(C=NN=C2c3ccccc3-c3ccccc32)c(O)c1` gave KCNK3 inh -8.8*.
`COc1ccc(NC(=S)NCc2ccco2)cc1` gave KCNK9 block inactive, Kir21 inh 0.65, KCNQ1 inh inactive, KCNK3 inh inactive, hERG protect 0 and KCNQ1 act inactive.
Cc1cc(C)c2[nH]c(C(=O)N3CCC(n4nccc4NC(=O)C4CC4)CC3)c(C)c2c1 was read as KCNK9 block inactive, Kir21 inh 0.17, KCNQ1 inh inactive, KCNK3 inh inactive, hERG protect -8 and KCNQ1 act inactive.
Screening COc1ccc(/C=N\NC(=S)SCN2C(=O)C3CCC(C)(C2=O)C3(C)C)cc1 (stereo unspecified) returned KCNK9 block inactive, Kir21 inh 0.11, KCNQ1 inh inactive, KCNK3 inh inactive, hERG protect 0 and KCNQ1 act 16*.
Screening Cc1ccc2nc(N(CCCN(C)C)C(=O)c3cc(-c4cccs4)nc4ccccc34)sc2c1 returned KCNK9 block inactive, Kir21 inh -1.2, KCNQ1 inh 8*, KCNK3 inh inactive, hERG protect -31 and KCNQ1 act inactive.
For CCCc1cc(-c2nc(N)ncc2-c2csc(C)n2)c(O)cc1OC the results were KCNK9 block inactive, Kir21 inh -6.4*, KCNQ1 inh inactive, KCNK3 inh inactive, hERG protect -12 and KCNQ1 act inactive.
`COc1cc(CN(C)CC2CCCN(CCc3cccc(C(F)(F)F)c3)C2)ccc1O` (stereo unspecified) gave KCNK9 block inactive, Kir21 inh -1.2, KCNQ1 inh inactive, KCNK3 inh inactive, hERG protect -7 and KCNQ1 act inactive.
`COc1ccc(CC(=O)Nc2cccc(/C(C)=N/NC(=O)C3(C)CC3(Br)Br)c2)cc1` (stereo unspecified) gave KCNK9 block inactive, Kir21 inh -0.24, KCNQ1 inh inactive, KCNK3 inh inactive, hERG protect -14 and KCNQ1 act inactive.
Screening COc1cc(NC(=O)C2CCCN2S(=O)(=O)c2ccc3c(c2)CC(C)N3C(C)=O)cc(OC)c1 (stereo unspecified) returned KCNK9 block inactive, Kir21 inh -0.3, KCNQ1 inh inactive, KCNK3 inh inactive, hERG protect -11 and KCNQ1 act inactive.
Screening O=C(NCCS(=O)(=O)N1CCN(Cc2ccccc2)CC1)c1ccc(F)cc1 returned KCNK9 block inactive, Kir21 inh -1.9, KCNQ1 inh inactive, KCNK3 inh inactive, hERG protect -12 and KCNQ1 act inactive.
`CC(C)COc1ccc(C(=O)NC(CC(C)C)C(=O)O)cc1` (stereo unspecified) gave KCNK9 block inactive, Kir21 inh 2.5, KCNQ1 inh inactive, KCNK3 inh inactive, hERG protect -3 and KCNQ1 act inactive.
